{"source": "ChEMBL document CHEMBL5154915", "about": "(J Med Chem, 2022)", "key": {"Cavia porcellus [1]": {"species_on_record": "Cavia porcellus", "test": "Activation of SERCA2a activity in guinea pig heart sarcoplasmic reticulum microsomal fraction assessed as increase in SERCA2a-Ca2+ affinity by measuring Kd of calcium at 100 nM preincubated for 5 mins followed by addition of 32-P-ATP measured after 15 mins relative to control", "assay_type": "subcellular", "details": "time 20.0 min", "in_short": "(§1)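 Cardiac SR microsomes were prepared from healthy guinea pig hearts and contain SERCA2a plus PLN. Compounds were tested at 10 and 100 nM. KdCa and Vmax were derived by curve fitting. N = 4–11; one-way RM ANOVA with Tukey or paired t-test.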"}, "Cavia porcellus [2]": {"species_on_record": "Cavia porcellus", "test": "Activation of SERCA2a activity in guinea pig heart sarcoplasmic reticulum microsomal fraction assessed as increase in SERCA2a-Ca2+ affinity by measuring Kd of calcium at 10 to 100 nM preincubated for 5 mins followed by addition of 32-P-ATP measured after 15 mins", "assay_type": "subcellular", "details": "filed as activator, dose 10-100 nM, time 20.0 min", "in_short": "as §1, with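 “nM. ATPase was measured as 32P-ATP release at 37 °C, taking the cyclopiazonic acid (10 μM)-sensitive part, across Ca2+ 100–1500 nM.” for “nM.”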"}, "[3]": {"test": "Acute toxicity in po dosed Albino Swiss CD-1 mouse assessed as lethal dose after 24 hrs", "assay_type": "organism-based", "details": "in vivo", "in_short": "(§2)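 Male Albino Swiss CD-1 mice received compound in saline. Intravenous doses were 100, 200, 250, 275 and 300 mg/kg (1–4 mice per group). Oral doses were 100, 200, 400, 600 and 800 mg/kg (4 per group). Vehicle-only controls were included.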"}, "[4]": {"test": "Acute toxicity in iv dosed Albino Swiss CD-1 mouse assessed as lethal dose after 24 hrs", "assay_type": "organism-based", "details": "in vivo", "in_short": "as §2"}, "Na+/K+ ATPase alpha 1": {"biological_target": "Na+/K+ ATPase alpha 1 (Canis lupus familiaris, UniProt P50997)", "test": "Inhibition of Beagle dog kidney NA+/K+ ATPase alpha 1 by measuring 32P-ATP hydrolysis at 0.0001 M preincubated for 10 mins followed by addition of 32P-ATP measured after 15 mins", "assay_type": "toxicity", "details": "dog kidney Na+/K+ ATPase alpha 1, probe 32P-ATP, time 25 min", "in_short": "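Na+/K+ ATPase-α1 was purified from dog kidney (specific activity 14 μmol/min/mg protein). Compounds were tested from 10–9 to 10–4 M. Activity is the ouabain (1 mM)-sensitive part of total 32P-ATP release at 37 °C. N = 2.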"}, "Cavia porcellus [5]": {"species_on_record": "Cavia porcellus", "test": "Activation of SERCA1 activity in guinea pig skeletal muscle microsome from hind leg assessed as increase in SERCA1-Ca2+ affinity by measuring Kd of calcium at 30 to 1000 nM preincubated for 5 mins followed by addition of 32-P-ATP measured after 15 mins in presence of PLN (1-12) relative to control", "assay_type": "microsomes", "details": "dose 30-1000 nM, time 20.0 min"}, "[6]": {"test": "Acute toxicity in Albino Swiss CD-1 mouse assessed as convulsions at 100 to 800 mg/kg, po or 100 to 300 mg/kg, iv after 24 hrs", "assay_type": "organism-based", "details": "in vivo, dose 100-800 mg/kg", "in_short": "as §2"}, "Rattus norvegicus [7]": {"tested_on": "Rattus norvegicus", "test": "Hemodynamic activity in STZ-induced diabetic cardiomyopathy Sprague-Dawley rat model assessed as transmitral doppler flow index by measuring shortening in DT wave at 0.2 mg/kg/min, iv for 15 to 30 mins measured after 10 mins of treatment by tissue doppler imaging method", "assay_type": "functional, organism-based", "details": "time lower […], time upper 40.0 min", "in_short": "(§3)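 Male Sprague Dawley rats (150–175 g) were made diabetic with STZ 50 mg/kg i.v. in citrate buffer; fasting glycaemia >290 mg/dL at 1 week qualified. They were studied 8 weeks after STZ under urethane 1.25 g/kg i.p. Transthoracic echo with pulsed Doppler and TDI was taken before, at 15 and 30 min during i.v. infusion at 0.2 mg/kg/min, and 10 min after stopping. N = 13; one-way RM ANOVA.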"}, "Rattus norvegicus [8]": {"tested_on": "Rattus norvegicus", "test": "Hemodynamic activity in STZ-induced diabetic cardiomyopathy Sprague-Dawley rat model assessed as effect on systolic TDI velocity at 0.2 mg/kg/min, iv for 15 to 30 mins measured after 10 mins of treatment by tissue doppler imaging method", "assay_type": "functional, organism-based", "details": "time lower […], time upper 40.0 min", "in_short": "as §3"}, "Rattus norvegicus [9]": {"tested_on": "Rattus norvegicus", "test": "Hemodynamic activity in STZ-induced diabetic cardiomyopathy Sprague-Dawley rat model assessed as effect on left ventricular end-systolic diameter at 0.2 mg/kg/min, iv for 15 to 30 mins measured after 10 mins of treatment by tissue doppler imaging method", "assay_type": "functional, organism-based", "details": "time lower […], time upper 40.0 min", "in_short": "as §3"}, "Rattus norvegicus [10]": {"tested_on": "Rattus norvegicus", "test": "Hemodynamic activity in STZ-induced diabetic cardiomyopathy Sprague-Dawley rat model assessed as effect on systolic index by measuring fractional shortening at 0.2 mg/kg/min, iv for 15 to 30 mins measured after 10 mins of treatment by tissue doppler imaging method", "assay_type": "functional, organism-based", "details": "time lower […], time upper 40.0 min", "in_short": "as §3"}, "[11]": {"test": "Inhibition of NA+/K+ ATPase activity in STZ-induced diabetic rat left ventricular myocytes assessed as inhibition of NA+/K+ ATPase current at 20 to 100 uM for 30 min", "assay_type": "toxicity, cell-based", "details": "ventricular myocyte, 0.5 h, dose 20-100 µM"}, "Rattus norvegicus [12]": {"tested_on": "Rattus norvegicus", "test": "Hemodynamic activity in STZ-induced diabetic cardiomyopathy Sprague-Dawley rat model assessed as effect on heart rate at 0.2 mg/kg/min, iv for 15 to 30 mins measured after 10 mins of treatment by tissue doppler imaging method", "assay_type": "functional, organism-based", "details": "time lower […], time upper 40.0 min", "in_short": "as §3"}, "Rattus norvegicus [13]": {"tested_on": "Rattus norvegicus", "test": "Hemodynamic activity in STZ-induced diabetic cardiomyopathy Sprague-Dawley rat model assessed as increased cardiac output at 0.2 mg/kg/min, iv for 15 to 30 mins measured after 10 mins of treatment by tissue doppler imaging method", "assay_type": "functional, organism-based", "details": "time lower […], time upper 40.0 min", "in_short": "as §3"}, "Rattus norvegicus [14]": {"tested_on": "Rattus norvegicus", "test": "Hemodynamic activity in STZ-induced diabetic cardiomyopathy Sprague-Dawley rat model assessed as transmitral doppler flow index by measuring increase in protodiastolic TDI relaxation velocity at 0.2 mg/kg/min, iv for 15 to 30 mins measured after 10 mins of treatment by tissue doppler imaging method", "assay_type": "functional, organism-based", "details": "time lower […], time upper 40.0 min", "in_short": "as §3"}, "[15]": {"test": "Acute toxicity in Albino Swiss CD-1 mouse assessed as gasping at 100 to 800 mg/kg, po or 100 to 300 mg/kg, iv after 24 hrs", "assay_type": "organism-based", "details": "in vivo, dose 100-800 mg/kg", "in_short": "as §2"}, "Cavia porcellus [16]": {"species_on_record": "Cavia porcellus", "test": "Activation of SERCA1 activity in guinea pig skeletal muscle microsome from hind leg assessed as increase in SERCA1-Ca2+ affinity by measuring reversal of PLN (1-12)-induced shift in dissociation of calcium", "assay_type": "microsomes", "details": "filed as activator, dose 30-1000 nM, DDE = dose-dependent effect"}, "[17]": {"test": "Acute toxicity in Albino Swiss CD-1 mouse assessed as prostration at 100 to 800 mg/kg, po or 100 to 300 mg/kg, iv after 24 hrs", "assay_type": "organism-based", "details": "in vivo, dose 100-800 mg/kg", "in_short": "as §2"}, "Rattus norvegicus [18]": {"tested_on": "Rattus norvegicus", "test": "Hemodynamic activity in STZ-induced diabetic cardiomyopathy Sprague-Dawley rat model assessed as transmitral doppler flow index by measuring increasing in E and A waves at 0.2 mg/kg/min, iv for 15 to 30 mins measured after 10 mins of treatment by tissue doppler imaging method", "assay_type": "functional, organism-based", "details": "time lower […], time upper 40.0 min", "in_short": "as §3"}, "Rattus norvegicus [19]": {"tested_on": "Rattus norvegicus", "test": "Hemodynamic activity in STZ-induced diabetic cardiomyopathy Sprague-Dawley rat model assessed as transmitral doppler flow index by measuring increase in telediastolic TDI relaxation velocity at 0.2 mg/kg/min, iv for 15 to 30 mins measured after 10 mins of treatment by tissue doppler imaging method", "assay_type": "functional, organism-based", "details": "time lower […], time upper 40.0 min", "in_short": "as §3"}}, "note": "Activity calls are given as the source filed them. The rule behind the calls is not given here."}
{"smiles": "C[C@]12CC/C(=C\\CCC(=O)O)C[C@@H]1[C@@H](O)C[C@@H]1[C@@H]2CC[C@]2(C)C(=O)CC[C@@H]12", "values": [{"measurement": "Activity", "setting": "Cavia porcellus [1]", "value": -26, "unit": "%"}, {"measurement": "Activity", "setting": "Cavia porcellus [2]", "value": "Active"}]}
{"smiles": "CCOC(=O)C[C@H]1CC[C@@]2(C)[C@H](C1)[C@@H](O)C[C@@H]1[C@@H]2CC[C@]2(C)C(=O)CC[C@@H]12", "values": [{"measurement": "Activity", "setting": "Cavia porcellus [2]", "value": "Active"}]}
{"smiles": "C[C@]12CCC(=NOCCN)C[C@@H]1C(=O)C[C@@H]1[C@@H]2CC[C@]2(C)C(=O)CC[C@@H]12", "note": "(mixture of isomers)", "values": [{"measurement": "LD50 at 24 h", "setting": "[3]", "value": 200, "unit": "mg/kg"}]}
{"smiles": "CCOC(=O)CCC[C@H]1CC[C@@]2(C)[C@H](C1)[C@@H](O)C[C@@H]1[C@@H]2CC[C@]2(C)C(=O)CC[C@@H]12", "values": [{"measurement": "Activity", "setting": "Cavia porcellus [1]", "value": -26, "unit": "%"}, {"measurement": "Activity", "setting": "Cavia porcellus [2]", "value": "Active"}]}
{"smiles": "C[C@]12CC[C@H](CCCCCC(=O)O)C[C@@H]1[C@@H](O)C[C@@H]1[C@@H]2CC[C@]2(C)C(=O)CC[C@@H]12", "values": [{"measurement": "Activity", "setting": "Cavia porcellus [1]", "value": -26, "unit": "%"}, {"measurement": "Activity", "setting": "Cavia porcellus [2]", "value": "Active"}]}
{"smiles": "C[C@]12CC/C(=N\\OCC(=O)O)C[C@@H]1[C@H](O)C[C@@H]1[C@@H]2CC[C@]2(C)C(=O)CC[C@@H]12", "values": [{"measurement": "LD50 at 24 h", "setting": "[4]", "value": "> 250", "unit": "mg/kg"}]}
{"smiles": "C[C@]12CC/C(=C\\CCC(=O)O)C[C@@H]1[C@H](O)C[C@@H]1[C@@H]2CC[C@]2(C)C(=O)CC[C@@H]12", "values": [{"measurement": "inhibition at […], 100 µM", "setting": "Na+/K+ ATPase alpha 1", "value": -62, "unit": "%"}]}
{"smiles": "C[C@]12CC[C@H](CCCC(=O)O)C[C@@H]1[C@H](O)C[C@@H]1[C@@H]2CC[C@]2(C)C(=O)CC[C@@H]12", "values": [{"measurement": "Activity", "setting": "Cavia porcellus [2]", "value": "Active"}]}
{"smiles": "C[C@]12CC[C@H](CC(=O)O)C[C@@H]1[C@H](O)C[C@@H]1[C@@H]2CC[C@]2(C)C(=O)CC[C@@H]12", "values": [{"measurement": "inhibition at […], 100 µM", "setting": "Na+/K+ ATPase alpha 1", "value": -55, "unit": "%"}]}
{"smiles": "C[C@]12CC[C@H](CCCC(=O)O)C[C@@H]1[C@@H](O)C[C@@H]1[C@@H]2CC[C@]2(C)C(=O)CC[C@@H]12", "values": [{"measurement": "Activity", "setting": "Cavia porcellus [5]", "value": 23, "unit": "%"}, {"measurement": "Activity", "setting": "[6]", "value": "Non-Toxic"}, {"measurement": "Activity", "setting": "Rattus norvegicus [7]", "value": "Active"}, {"measurement": "Activity", "setting": "Rattus norvegicus [8]", "value": "Active"}, {"measurement": "Activity", "setting": "Rattus norvegicus [9]", "value": "Active"}, {"measurement": "Activity", "setting": "Rattus norvegicus [10]", "value": "Active"}, {"measurement": "inhibition (INH)", "setting": "[11]", "value": "Active"}, {"measurement": "Activity", "setting": "Rattus norvegicus [12]", "value": "Active"}, {"measurement": "Activity", "setting": "Rattus norvegicus [13]", "value": "Active"}, {"measurement": "Activity", "setting": "Rattus norvegicus [14]", "value": "Active"}, {"measurement": "Activity", "setting": "[15]", "value": "Non-Toxic"}, {"measurement": "Activity", "setting": "Cavia porcellus [16]", "value": "Dde"}, {"measurement": "Activity", "setting": "Cavia porcellus [2]", "value": "Active"}, {"measurement": "Activity", "setting": "[17]", "value": "Non-Toxic"}, {"measurement": "Activity", "setting": "Rattus norvegicus [18]", "value": "Active"}, {"measurement": "Activity", "setting": "Rattus norvegicus [19]", "value": "Active"}]}
{"smiles": "CCOC(=O)CCCCC[C@H]1CC[C@@]2(C)[C@H](C1)[C@@H](O)C[C@@H]1[C@@H]2CC[C@]2(C)C(=O)CC[C@@H]12", "values": [{"measurement": "Activity", "setting": "Cavia porcellus [1]", "value": -26, "unit": "%"}, {"measurement": "Activity", "setting": "Cavia porcellus [2]", "value": "Active"}]}
{"smiles": "C[C@]12CC[C@H](CC(=O)O)C[C@@H]1[C@@H](O)C[C@@H]1[C@@H]2CC[C@]2(C)C(=O)CC[C@@H]12", "values": [{"measurement": "Activity", "setting": "Cavia porcellus [5]", "value": 23, "unit": "%"}, {"measurement": "Activity", "setting": "Cavia porcellus [1]", "value": -26, "unit": "%"}, {"measurement": "Activity", "setting": "Cavia porcellus [16]", "value": "Dde"}, {"measurement": "Activity", "setting": "Cavia porcellus [2]", "value": "Active"}]}
